Reference: ChEMBL document CHEMBL3872252, “New bithiazolyl hydrazones: Novel synthesis, characterization and antitubercular evaluation” (Bioorg Med Chem Lett, 2017)
Converted amounts (≈) assume the structure as drawn.

Legend:
[1] = test system: Bacillus subtilis; assay: Growth inhibition of Bacillus subtilis at 30 ug/ml; type: functional; conditions: read-out: GI
[2] = Antitubercular activity against Mycobacterium bovis BCG ATCC 35743 dormant stage measured on day 12 by nitrate reductase based two-fold dilution assay; type: functional, Mycobacterium bovis BCG str. ATCC 35743; conditions: Mycobacterium tuberculosis variant bovis BCG, ATCC 35743, 288 h
[3] = test system: Pseudomonas aeruginosa; assay: Growth inhibition of Pseudomonas aeruginosa at 3 ug/ml; type: functional; conditions: read-out: GI
In short: (§1)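 Screened against Gram-negative E. coli and P. aeruginosa and Gram-positive S. aureus and B. subtilis. Compound was tested at 3 µg/ml, and the read-out is percent growth inhibition.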

[4] = Selectivity index, ratio of GI50 for human THP1 cells to MIC90 for Mycobacterium tuberculosis H37Ra ATCC 25177 dormant stage; type: toxicity, cell-based, THP-1; conditions: read-out: Selectivity Index
In short: (§2)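 Cytotoxicity was measured on human MCF-7, HCT116 and THP-1 cells by MTT assay, with paclitaxel as reference. The selectivity index is GI50 for the given cell line divided by MIC90 for the given mycobacterial strain and stage.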

[5] = test system: Staphylococcus aureus; assay: Growth inhibition of Staphylococcus aureus at 30 ug/ml; type: functional; conditions: read-out: GI
[6] = Cytotoxicity against human MCF7 cells by MTT assay; type: toxicity, cell-based; conditions: for GI50: MCF7 cells; for GI90: mcf7
[7] = Antitubercular activity against Mycobacterium tuberculosis H37Ra ATCC 25177 dormant stage measured on day 12 by XTT reduction menadione based two-fold dilution assay; type: functional; conditions: ATCC 25177, 288 h
In short: (§3)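 M. tuberculosis H37Ra ATCC 25177 was exposed to 0.7–100 μg/mL in two-fold steps (0.7, 1.5, 3.1 … 100). Active stage was read after 8 days and dormant stage after 12 days of incubation. Inhibition was read by XTT reduction menadione assay (XRMA), absorbance 470 nm. MIC90 is the concentration giving ≥90% inhibition (µg/mL).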

[8] = test system: Bacillus subtilis; assay: Growth inhibition of Bacillus subtilis at 3 ug/ml; type: functional; conditions: read-out: GI; in short: as §1
[9] = Selectivity index, ratio of GI50 for human THP1 cells to MIC90 for Mycobacterium bovis BCG ATCC 35743 dormant stage; type: toxicity, cell-based, THP-1; conditions: read-out: Selectivity Index; in short: as §2
[10] = Selectivity index, ratio of GI50 for human HCT116 cells to MIC90 for Mycobacterium tuberculosis H37Ra ATCC 25177 dormant stage; type: toxicity, cell-based, HCT-116; conditions: read-out: Selectivity Index; in short: as §2
[11] = test system: Staphylococcus aureus; assay: Growth inhibition of Staphylococcus aureus at 10 ug/ml; type: functional; conditions: read-out: GI
[12] = Antitubercular activity against Mycobacterium tuberculosis H37Ra ATCC 25177 active stage infected in human THP1 cells measured on day 8 by nitrate reductase assay; type: functional, THP-1; conditions: ATCC 25177, 192 h
[13] = Cytotoxicity against human HCT116 cells by MTT assay; type: toxicity, cell-based, HCT-116; conditions: for GI50: HCT116 cells; for GI90: hct-116
[14] = Antitubercular activity against Mycobacterium bovis BCG ATCC 35743 active stage measured on day 8 by nitrate reductase based two-fold dilution assay; type: functional, Mycobacterium bovis BCG str. ATCC 35743; conditions: Mycobacterium tuberculosis variant bovis BCG, ATCC 35743, 192 h
[15] = test system: Bacillus subtilis; assay: Growth inhibition of Bacillus subtilis at 10 ug/ml; type: functional; conditions: read-out: GI
[16] = Selectivity index, ratio of GI50 for human HCT116 cells to MIC90 for Mycobacterium bovis BCG ATCC 35743 active stage; type: toxicity, cell-based, HCT-116; conditions: read-out: Selectivity Index
In short: (§4)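 Cytotoxicity was measured on human MCF-7, HCT116 and THP-1 cells by MTT assay, with paclitaxel as reference. GI50 is the concentration inhibiting 50% of cell growth. The selectivity index is GI50 for the given cell line divided by MIC90 for the given mycobacterial strain and stage.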

[17] = Selectivity index, ratio of GI50 for human THP1 cells to MIC90 for Mycobacterium bovis BCG ATCC 35743 active stage; type: toxicity, cell-based, THP-1; conditions: read-out: Selectivity Index; in short: as §4
[18] = Antitubercular activity against Mycobacterium tuberculosis H37Ra ATCC 25177 dormant stage infected in human THP1 cells measured on day 12 by nitrate reductase assay; type: functional, THP-1; conditions: ATCC 25177, 288 h
[19] = Selectivity index, ratio of GI50 for human MCF7 cells to MIC90 for Mycobacterium bovis BCG ATCC 35743 dormant stage; type: toxicity, cell-based; conditions: read-out: Selectivity Index; in short: as §2
[20] = Antitubercular activity against Mycobacterium tuberculosis H37Ra ATCC 25177 active stage measured on day 8 by XTT reduction menadione based two-fold dilution assay; type: functional; conditions: ATCC 25177, 192 h; in short: as §3
[21] = test system: Staphylococcus aureus; assay: Growth inhibition of Staphylococcus aureus at 3 ug/ml; type: functional; conditions: read-out: GI; in short: as §1
[22] = test system: Escherichia coli; assay: Growth inhibition of Escherichia coli at 3 ug/ml; type: functional; conditions: read-out: GI; in short: as §1
[23] = Cytotoxicity against human THP1 cells by MTT assay; type: toxicity, cell-based, THP-1; conditions: for GI50: THP1 cells; for GI90: thp-1
[24] = test system: Pseudomonas aeruginosa; assay: Growth inhibition of Pseudomonas aeruginosa at 30 ug/ml; type: functional; conditions: read-out: GI
[25] = Selectivity index, ratio of GI50 for human HCT116 cells to MIC90 for Mycobacterium bovis BCG ATCC 35743 dormant stage; type: toxicity, cell-based, HCT-116; conditions: read-out: Selectivity Index; in short: as §2
[26] = Selectivity index, ratio of GI50 for human HCT116 cells to MIC90 for Mycobacterium tuberculosis H37Ra ATCC 25177 active stage; type: toxicity, cell-based, HCT-116; conditions: read-out: Selectivity Index; in short: as §4
[27] = Selectivity index, ratio of GI50 for human THP1 cells to MIC90 for Mycobacterium tuberculosis H37Ra ATCC 25177 active stage; type: toxicity, cell-based, THP-1; conditions: read-out: Selectivity Index; in short: as §4
[28] = Selectivity index, ratio of GI50 for human MCF7 cells to MIC90 for Mycobacterium tuberculosis H37Ra ATCC 25177 active stage; type: toxicity, cell-based; conditions: read-out: Selectivity Index; in short: as §4
[29] = test system: Pseudomonas aeruginosa; assay: Growth inhibition of Pseudomonas aeruginosa at 10 ug/ml; type: functional; conditions: read-out: GI
[30] = Selectivity index, ratio of GI50 for human MCF7 cells to MIC90 for Mycobacterium tuberculosis H37Ra ATCC 25177 dormant stage; type: toxicity, cell-based; conditions: read-out: Selectivity Index; in short: as §2
[31] = test system: Escherichia coli; assay: Growth inhibition of Escherichia coli at 10 ug/ml; type: functional; conditions: read-out: GI
[32] = test system: Escherichia coli; assay: Growth inhibition of Escherichia coli at 30 ug/ml; type: functional; conditions: read-out: GI
[33] = Selectivity index, ratio of GI50 for human MCF7 cells to MIC90 for Mycobacterium bovis BCG ATCC 35743 active stage; type: toxicity, cell-based; conditions: read-out: Selectivity Index; in short: as §4

Row | Compound | inhibition of growth at 30 µg/mL [1] [%] | IC50 [2] [µg/mL] | MIC90 [2] [µg/mL] | inhibition of growth at 3 µg/mL [3] [%] | selectivity ratio [4] | inhibition of growth at 30 µg/mL [5] [%] | GI50 [6] [µg/mL] | GI90 [6] [µg/mL] | IC50 [7] [µg/mL] | MIC90 [7] [µg/mL] | inhibition of growth at 3 µg/mL [8] [%] | selectivity ratio [9] | selectivity ratio [10] | inhibition of growth at 10 µg/mL [11] [%] | MIC90 [12] [µg/mL] | GI50 [13] [µg/mL] | GI90 [13] [µg/mL] | IC50 [14] [µg/mL] | MIC90 [14] [µg/mL] | inhibition of growth at 10 µg/mL [15] [%] | other results
1 | C/C(=N\Nc1nc(-c2ccc(F)cc2)cs1)c1sc(-c2ccccc2)nc1C | 71.1 | > 100 | > 100 | 71.5 | 1 | 73.2 | > 100 | > 100 | > 100 | > 100 | 68.5 | 1 | 1 | 72.5 | > 100 | > 100 | > 100 | > 100 | > 100 | 70.2 | selectivity ratio [16]: 1; selectivity ratio [17]: 1; MIC90 [18]: > 100 µg/mL; selectivity ratio [19]: 1; IC50 [20]: > 100 µg/mL; MIC90 [20]: > 100 µg/mL; inhibition of growth at 3 µg/mL [21]: 70.7%; inhibition of growth at 3 µg/mL [22]: 72.5%; GI50 [23]: > 100 µg/mL; GI90 [23]: > 100 µg/mL; inhibition of growth at 30 µg/mL [24]: 74%; selectivity ratio [25]: 1; selectivity ratio [26]: 1; selectivity ratio [27]: 1; selectivity ratio [28]: 1; inhibition of growth at 10 µg/mL [29]: 73.2%; selectivity ratio [30]: 1; inhibition of growth at 10 µg/mL [31]: 74%; inhibition of growth at 30 µg/mL [32]: 74.7%; selectivity ratio [33]: 1
2 | C/C(=N\NC(N)=S)c1sc(-c2ccccc2)nc1C | 76.7 | 0.97 (≈ 3.34 µM) | 3.46 (≈ 11.9 µM) | 47.4 | 40 | 78.4 | 26 (≈ 89.5 µM) | > 100 | 0.78 (≈ 2.69 µM) | 2.05 (≈ 7.06 µM) | 43.4 | 24 | 23 | 64.5 | 1.94 (≈ 6.68 µM) | 47.3 (≈ 163 µM) | > 100 | 0.94 (≈ 3.24 µM) | 3.04 (≈ 10.5 µM) | 61.8 | selectivity ratio [16]: 16; selectivity ratio [17]: 27; MIC90 [18]: 3.67 µg/mL (≈ 12.6 µM); selectivity ratio [19]: 8; IC50 [20]: 0.12 µg/mL (≈ 0.413 µM); MIC90 [20]: 1.78 µg/mL (≈ 6.13 µM); inhibition of growth at 3 µg/mL [21]: 47.5%; inhibition of growth at 3 µg/mL [22]: 50.9%; GI50 [23]: 81.5 µg/mL (≈ 281 µM); GI90 [23]: > 100 µg/mL; inhibition of growth at 30 µg/mL [24]: 79.4%; selectivity ratio [25]: 14; selectivity ratio [26]: 27; selectivity ratio [27]: 46; selectivity ratio [28]: 15; inhibition of growth at 10 µg/mL [29]: 65.1%; selectivity ratio [30]: 13; inhibition of growth at 10 µg/mL [31]: 66.7%; inhibition of growth at 30 µg/mL [32]: 79.6%; selectivity ratio [33]: 9
3 | C/C(=N\Nc1nc(-c2ccc(Cl)cc2)cs1)c1sc(C)nc1C | 63.8 | 3.06 (≈ 8.43 µM) | 17 (≈ 46.7 µM) | 50.9 | 1 | 66.3 | > 100 | > 100 | 9.02 (≈ 24.9 µM) | > 100 | 47.1 | 6 | 1 | 61.7 | > 100 | > 100 | > 100 | 1.95 (≈ 5.37 µM) | 16.1 (≈ 44.2 µM) | 58.9 | selectivity ratio [16]: 6; selectivity ratio [17]: 6; MIC90 [18]: > 100 µg/mL; selectivity ratio [19]: 6; IC50 [20]: 11.9 µg/mL (≈ 32.8 µM); MIC90 [20]: > 100 µg/mL; inhibition of growth at 3 µg/mL [21]: 50.9%; inhibition of growth at 3 µg/mL [22]: 54%; GI50 [23]: > 100 µg/mL; GI90 [23]: > 100 µg/mL; inhibition of growth at 30 µg/mL [24]: 66.9%; selectivity ratio [25]: 6; selectivity ratio [26]: 3; selectivity ratio [27]: 3; selectivity ratio [28]: 3; inhibition of growth at 10 µg/mL [29]: 61.6%; selectivity ratio [30]: 1; inhibition of growth at 10 µg/mL [31]: 63.9%; inhibition of growth at 30 µg/mL [32]: 68.4%; selectivity ratio [33]: 6
